Test results taken from ChEMBL document CHEMBL4024801, “Synthesis and Structure-Activity Relationship (SAR) Studies of Novel Pyrazolopyridine Derivatives as Inhibitors of Enterovirus Replication” (J Med Chem, 2018).
pEC50: −log10 of the molar value.

Columns and labels:
[1] = tested on: LLC-MK2; assay: Cytotoxicity against monkey LLC-MK2 cells after 3 to 4 days by crystal violet staining-based spectrophotometric method; assay type: cell-based, Macaca mulatta; settings: rhesus monkey
In short: (§1)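 Uninfected cells (HeLa-RW or LLC-MK2, in DMEM with penicillin, streptomycin, glutamine and 10% FBS) were exposed to serial 2-fold compound dilutions for the same period as the CPE assay. They were then fixed with formaldehyde, stained with crystal violet and read by OD590 spectrophotometry to derive CC50. Values are means ± s.d. of 3 experiments, or the average of triplicates in one.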

[2] = Selectivity index, ratio of CC50 for human HeLa-RW cells to EC50 for Poliovirus 3; assay type: toxicity; settings: read-out: Ratio CC50/EC50
In short: (§2)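 HeLa-RW cells grown in DMEM with penicillin, streptomycin, glutamine and 10% FBS were infected at a low MOI chosen to give full CPE in 3-4 days. Serial 2-fold compound dilutions from DMSO stocks were tested in triplicate. When control CPE was maximal, cells were formaldehyde-fixed, crystal violet-stained and read at OD590. EC50 came from a 7-point curve. CC50 used uninfected cells over the same period.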

[3] = Selectivity index, ratio of CC50 for human HeLa-RW cells to EC50 for Coxsackievirus B3; assay type: toxicity; settings: read-out: Ratio CC50/EC50
In short: (§3)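 HeLa-RW cells in DMEM with 10% FBS were used for both arms. For EC50, cells were infected with CVB3-H3 at a low MOI giving full CPE in 3–4 days and exposed to 2-fold compound dilutions, in triplicate, with a 7-point fit. For CC50, uninfected cells got 2-fold dilutions for the same period. Both arms were fixed, crystal violet-stained and read at OD590.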

[4] = Cytotoxicity against human HeLa-RW cells after 3 to 4 days by crystal violet staining-based spectrophotometric method; assay type: cell-based; in short: as §1
[5] = tested on: Coxsackievirus B3; assay: Antiviral activity against Coxsackievirus B3 infected in human HeLa-RW cells assessed as protection against virus-induced cytopathic effect after 3 to 4 days by crystal violet staining-based spectrophotometric method; assay type: functional, cell-based; settings: Enterovirus B
In short: (§4)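 HeLa-RW cells grown in DMEM with penicillin, streptomycin, glutamine and 10% FBS. They were infected at a low MOI pre-set to give full CPE in 3-4 days. Compound in DMSO was added as serial 2-fold dilutions (7 points), each in triplicate. When control CPE was maximal, cells were fixed with 4% formaldehyde, stained with 0.25% crystal violet and read at OD590. EC50 came from a four-parameter or sigmoidal fit.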

[6] = Selectivity index, ratio of CC50 for monkey LLC-MK2 cells to EC50 for Enterovirus A71; assay type: toxicity; settings: read-out: Ratio CC50/EC50
In short: as §3, with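 “LLC-MK2” for “HeLa-RW”, “EV-A71” for “CVB3-H3”, “triplicate.” for “triplicate, with a 7-point fit.”, “formaldehyde-fixed,” for “fixed,”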

[7] = tested on: Enterovirus A71; assay: Antiviral activity against Enterovirus A71 infected in monkey LLC-MK2 cells assessed as protection against virus-induced cytopathic effect after 3 to 4 days by crystal violet staining-based spectrophotometric method; assay type: functional, cell-based; settings: Enterovirus A
In short: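 EV-A71 was tested in LLC-MK2 cells grown in DMEM with 10% FBS, penicillin, streptomycin and glutamine, at a low MOI preset to give full CPE in 3–4 days. Compound was dissolved in DMSO and diluted 2-fold, in triplicate. Cells were fixed with formaldehyde when control CPE was maximal, then stained with crystal violet and read at OD590. EC50 came from a 7-point four-parameter or sigmoidal fit.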

[8] = Selectivity index, ratio of CC50 for human HeLa-RW cells to EC50 for Poliovirus 1; assay type: toxicity; settings: read-out: Ratio CC50/EC50; in short: as §2
[9] = tested on: Poliovirus 1; assay: Antiviral activity against Poliovirus 1 infected in human HeLa-RW cells assessed as protection against virus-induced cytopathic effect after 3 to 4 days by crystal violet staining-based spectrophotometric method; assay type: functional, cell-based; settings: Enterovirus C; in short: as §4
[10] = tested on: Poliovirus 3; assay: Antiviral activity against Poliovirus 3 infected in human HeLa-RW cells assessed as protection against virus-induced cytopathic effect after 3 to 4 days by crystal violet staining-based spectrophotometric method; assay type: functional, cell-based; settings: Enterovirus C; in short: as §4

| SMILES | CC50 [1] [µM] | selectivity ratio [2] | selectivity ratio [3] | CC50 ([4]; hela-rw) [µM] | pEC50 [5] | selectivity ratio [6] | pEC50 [7] | selectivity ratio [8] | pEC50 [9] | pEC50 [10] | CC50 ([4]; HeLa-RW cells) [µM] |
| --- | --- | --- | --- | --- | --- | --- | --- | --- | --- | --- | --- |
| CC(C)n1ncc2c(C(=O)N3CCc4cc(F)ccc43)cc(-c3cccs3)nc21 | > 200 | 1.9 | 9.9 | 18.8 | 5.72 | > 153 | 5.89 | 1.9 | 5.00 | 5.00 |  |
| CC(C)n1ncc2c(C(=O)Nc3cc(C(N)=O)ccc3F)cc(-c3cccs3)nc21 | 25 | 3.8 | 23.5 | 18.8 | 6.10 | 50 | 6.30 | 3.8 | 5.30 | 5.30 |  |
| CC(C)n1ncc2c(C(=O)Nc3cccc(S(N)(=O)=O)c3)cc(-c3cccs3)nc21 | 25 | 10 | 167 |  | 5.89 | 19.2 | 5.89 | 10 | 5.30 | 5.30 | 50 to 200 |
| CC(C)n1ncc2c(C(=O)Nc3cncnc3)cc(-c3cccs3)nc21 | 20 | 1.8 | 25.7 | 18 | 6.15 | 50 | 6.40 | 1.8 | 5.00 | 5.00 |  |
| CC(C)n1ncc2c(C(=O)Nc3cccc(C(N)=O)c3)cc(-c3cccs3)nc21 | 25 | 2.9 | 25.7 | 18 | 6.15 | 31.3 | 6.10 | 2.9 | 5.20 | 5.20 |  |
| CC(C)n1ncc2c(C(=O)Nc3ccccc3F)cc(-c3cccs3)nc21 | 50 | 1.8 | 8.9 | 12.5 | 5.85 | 21.7 | 5.64 | 1.8 | 5.15 | 5.15 |  |
| CC(C)n1ncc2c(C(=O)Nc3cc(S(N)(=O)=O)ccc3F)cc(-c3cccs3)nc21 | 25 | 2.9 | 25.7 | 18 | 6.15 | 50 | 6.30 | 2.9 | 5.20 | 5.20 |  |
| CC(C)n1ncc2c(C(=O)Nc3ccc(F)cn3)cc(-c3cccs3)nc21 | > 200 |  | 53.6 | 37.5 | 6.15 | > 167 | 5.92 |  | < 5.00 | < 5.00 |  |
| CC(C)n1ncc2c(C(=O)Nc3ccc(F)cc3)cc(-c3ccsc3)nc21 | > 200 |  | 19.2 | 25 | 5.89 | > 143 | 5.85 |  | < 4.60 | < 4.60 |  |
| CC(C)n1ncc2c(C(=O)Nc3c(F)cc(F)cc3F)cc(-c3cccs3)nc21 | > 200 |  | > 111 | > 200 | 5.74 | > 66.7 | 5.52 |  | < 4.60 | < 4.60 |  |
| CC(C)n1ccc2c(C(=O)Nc3ccccn3)cc(-c3cccs3)nc21 | > 200 |  | 8.5 | 18.8 | 5.66 | > 167 | 5.92 |  | < 5.00 | < 5.00 |  |
| CC(C)n1ncc2c(C(=O)Nc3cccnc3)cc(-c3cccs3)nc21 | > 200 | 2.5 | 62.5 | 25 | 6.40 | > 400 | 6.30 | 2.5 | 5.00 | 5.00 |  |
| CC(C)n1ncc2c(C(=O)Nc3cccc(F)c3F)cc(-c3cccs3)nc21 | 75 |  | > 74.1 | > 200 | 5.57 | 25 | 5.52 |  | < 4.60 | < 4.60 |  |
| CC(C)n1ncc2c(C(=O)Nc3ccc(F)cc3)cc(C3CC3)nc21 | 12.5 |  | 3 | 10 | 5.48 | 3.9 | 5.49 |  | < 4.60 | < 4.60 |  |
| CC(C)n1ccc2c(C(=O)Nc3cccnc3)cc(-c3cccs3)nc21 | 25 |  | 13.8 | 18 | 5.89 | 31.3 | 6.10 |  | < 5.00 | < 5.00 |  |
